Data published in ChEMBL document CHEMBL4689842, “EUbOPEN Chemogenomics Library wave 1” (2021).

Test system: U2OS
Experiment: Multiplex assay against U2OS
Type: toxicity, cell-based
Settings: human
Outline: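 Cells stained live at seeding with Hoechst33342, BioTracker Green Microtubule Cytoskeleton Dye, MitoTracker Red and Annexin V Alexa Fluor 680 were imaged on a CQ1 microscope at 37°C and 5% CO2 after compound addition. Their classification by CellPathfinder machine-learning gating ran from Hoechst high-intensity objects versus normal cells, to healthy, pyknosed or fragmented nuclei among normal cells, to mitotic or apoptotic among pyknosed cells. Tubulin, mitochondrial-mass and membrane-permeability phenotypes are per cents of healthy-nucleus cells.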

[1] = 12 h, 1 µM, compound concentration 1 uM, replicate 1
[2] = 12 h, 1 µM, compound concentration 1 uM, replicate 2
[3] = 12 h, 10 µM, compound concentration 10 uM, replicate 1
[4] = 12 h, 10 µM, compound concentration 10 uM, replicate 2
[5] = 24 h, 1 µM, compound concentration 1 uM, replicate 1
[6] = 24 h, 1 µM, compound concentration 1 uM, replicate 2
[7] = 24 h, 10 µM, compound concentration 10 uM, replicate 1
[8] = 24 h, 10 µM, compound concentration 10 uM, replicate 2
[9] = 48 h, 1 µM, compound concentration 1 uM, replicate 1
[10] = 48 h, 1 µM, compound concentration 1 uM, replicate 2
[11] = 48 h, 10 µM, compound concentration 10 uM, replicate 1
[12] = 48 h, 10 µM, compound concentration 10 uM, replicate 2

## C[C@@H](Oc1cc(-n2cnc3ccc(CN4CCN(C)CC4)cc32)sc1C(N)=O)c1ccccc1C(F)(F)F [GSK-461364]
[1]
  Population Apoptotic (%): 55%
  Population Fragmented Nuclei (%): 13%
  Population Healthy Nuclei (%): 70%
  Population Hoechst High Intensity Objects (%): 7%
  Population Membrane Permeable-Phenotype (%): 7%
  Population Mitochondria Different-Phenotype (%): 60%
  Population Mitotic Cells (%): 45%
  Population Normal (%): 92%
  Population Pyknosed Nuclei (%): 15%
  Population Tubulin-Different-Phenotype (%): 84%
  Total Cell Count: 153
[2]
  Population Apoptotic (%): 12%
  Population Fragmented Nuclei (%): 12%
  Population Healthy Nuclei (%): 71%
  Population Hoechst High Intensity Objects (%): 4%
  Population Membrane Permeable-Phenotype (%): 12%
  Population Mitochondria Different-Phenotype (%): 35%
  Population Mitotic Cells (%): 87%
  Population Normal (%): 95%
  Population Pyknosed Nuclei (%): 16%
  Population Tubulin-Different-Phenotype (%): 30%
[3]
  Population Apoptotic (%): 58%
  Population Fragmented Nuclei (%): 14%
  Population Healthy Nuclei (%): 40%
  Population Hoechst High Intensity Objects (%): 9%
  Population Membrane Permeable-Phenotype (%): 81%
  Population Mitochondria Different-Phenotype (%): 100%
  Population Mitotic Cells (%): 41%
  Population Normal (%): 90%
  Population Pyknosed Nuclei (%): 44%
  Population Tubulin-Different-Phenotype (%): 100%
  Total Cell Count: 137
[4]
  Population Apoptotic (%): 40%
  Population Fragmented Nuclei (%): 13%
  Population Healthy Nuclei (%): 55%
  Population Membrane Permeable-Phenotype (%): 71%
  Population Mitotic Cells (%): 59%
  Population Pyknosed Nuclei (%): 31%
[5]
  Population Apoptotic (%): 78%
  Population Fragmented Nuclei (%): 16%
  Population Healthy Nuclei (%): 65%
  Population Hoechst High Intensity Objects (%): 6%
  Population Membrane Permeable-Phenotype (%): 8%
  Population Mitochondria Different-Phenotype (%): 65%
  Population Mitotic Cells (%): 21%
  Population Normal (%): 93%
  Population Pyknosed Nuclei (%): 17%
  Population Tubulin-Different-Phenotype (%): 91%
[6]
  Population Apoptotic (%): 50%
  Population Fragmented Nuclei (%): 14%
  Population Healthy Nuclei (%): 68%
  Population Hoechst High Intensity Objects (%): 4%
  Population Membrane Permeable-Phenotype (%): 18%
  Population Mitochondria Different-Phenotype (%): 35%
  Population Mitotic Cells (%): 50%
  Population Normal (%): 95%
  Population Tubulin-Different-Phenotype (%): 28%
[7]
  Population Apoptotic (%): 90%
  Population Fragmented Nuclei (%): 23%
  Population Healthy Nuclei (%): 21%
  Population Hoechst High Intensity Objects (%): 8%
  Population Membrane Permeable-Phenotype (%): 92%
  Population Mitochondria Different-Phenotype (%): 100%
  Population Mitotic Cells (%): 9%
  Population Normal (%): 91%
  Population Pyknosed Nuclei (%): 54%
  Population Tubulin-Different-Phenotype (%): 100%
  Total Cell Count: 138
[8]
  Population Apoptotic (%): 82%
  Population Fragmented Nuclei (%): 10%
  Population Healthy Nuclei (%): 47%
  Population Hoechst High Intensity Objects (%): 6%
  Population Membrane Permeable-Phenotype (%): 90%
  Population Mitotic Cells (%): 17%
  Population Normal (%): 93%
  Population Pyknosed Nuclei (%): 41%
[9]
  Population Apoptotic (%): 71%
  Population Fragmented Nuclei (%): 22%
  Population Healthy Nuclei (%): 51%
  Population Hoechst High Intensity Objects (%): 10%
  Population Membrane Permeable-Phenotype (%): 18%
  Population Mitochondria Different-Phenotype (%): 57%
  Population Mitotic Cells (%): 28%
  Population Normal (%): 89%
  Population Pyknosed Nuclei (%): 25%
  Population Tubulin-Different-Phenotype (%): 85%
  Total Cell Count: 246
[10]
  Population Apoptotic (%): 47%
  Population Fragmented Nuclei (%): 10%
  Population Healthy Nuclei (%): 68%
  Population Hoechst High Intensity Objects (%): 5%
  Population Membrane Permeable-Phenotype (%): 27%
  Population Mitochondria Different-Phenotype (%): 25%
  Population Mitotic Cells (%): 52%
  Population Normal (%): 94%
  Population Pyknosed Nuclei (%): 20%
  Population Tubulin-Different-Phenotype (%): 30%
  Total Cell Count: 128
[11]
  Population Apoptotic (%): 98%
  Population Fragmented Nuclei (%): 27%
  Population Healthy Nuclei (%): 14%
  Population Hoechst High Intensity Objects (%): 11%
  Population Membrane Permeable-Phenotype (%): 100%
  Population Mitochondria Different-Phenotype (%): 94%
  Population Mitotic Cells (%): 1%
  Population Normal (%): 88%
  Population Pyknosed Nuclei (%): 58%
  Population Tubulin-Different-Phenotype (%): 100%
  Total Cell Count: 138
[12]
  Population Apoptotic (%): 82%
  Population Fragmented Nuclei (%): 20%
  Population Healthy Nuclei (%): 43%
  Population Hoechst High Intensity Objects (%): 8%
  Population Membrane Permeable-Phenotype (%): 97%
  Population Mitochondria Different-Phenotype (%): 100%
  Population Mitotic Cells (%): 17%
  Population Normal (%): 91%
  Population Pyknosed Nuclei (%): 36%
  Total Cell Count: 108
